Activity calls are given as the source filed them. The calls are words filed in the database; no cut-off is given here.
What was measured:
Rattus norvegicus [1] = experiment: Toxicity in human SJSA1 cells xenografted rat assessed as change in body weight at 20 mg/kg, po qd (reference value: 1.9 to 6.8%); assay type: organism-based, SJSA-1; conditions: in vivo
Rattus norvegicus [2] = experiment: Toxicity in human SJSA1 cells xenografted dosed rat assessed as induction of histopathological changes dosed orally on daily basis under q24h regime; assay type: organism-based, SJSA-1; conditions: in vivo, po
Summary of the method: (§1)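 Rats bearing MDM2-amplified SJSA-1 human tumours, treated daily. Tolerability was monitored during treatment. Histopathology for compound-related findings was performed at the 30 mg/kg daily dose.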

Canis familiaris = experiment: AUC in beagle dog at 0.3 mg/kg, po; assay type: ADME, organism-based, Canis lupus familiaris; conditions: in vivo
[3] = Octanol water partition coefficient, logP of the compound; assay type: physicochemical
Rattus norvegicus [4] = organism: Rattus norvegicus; experiment: Toxicity in male rat assessed as changes in adrenal gland parameters; assay type: organism-based; conditions: in vivo
[5] = Intrinsic clearance in monkey liver microsomes; assay type: ADME, Macaca mulatta; conditions: rhesus monkey, read-out: CLH
Rattus norvegicus [6] = experiment: Toxicity in human SJSA1 cells xenografted rat assessed as mouse survival at 20 mg/kg, po qd; assay type: organism-based, SJSA-1; conditions: in vivo
Summary of the method: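 Tolerability was monitored in SJSA-1 tumour-bearing rats during the daily and 3qw (Monday, Wednesday, Friday) treatment schedules. Histopathology was done on all 3qw doses and on the 30 mg/kg daily group.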

Rattus norvegicus [7] = experiment: Toxicity in human SJSA1 cells xenografted rat assessed as change in body weight at 5 mg/kg, po qd (reference value: 1.9 to 6.8%); assay type: organism-based, SJSA-1; conditions: in vivo
[8] = Protein binding in beagle dog plasma by equilibrium dialysis method; assay type: ADME, cell-free, Canis lupus familiaris; conditions: read-out: PPB
Rattus norvegicus [9] = experiment: Toxicity in human SJSA1 cells xenografted rat assessed as change in body weight at 70 mg/kg, po dosed three times per week (reference value: 1.9 to 6.8%); assay type: organism-based, SJSA-1; conditions: in vivo
[10] = Volume of distribution at steady state in cynomolgus monkey at 0.1 mg/kg, iv; assay type: ADME, organism-based, Macaca fascicularis; conditions: in vivo, read-out: Vdss
Cynomolgus monkey = experiment: Oral bioavailability in cynomolgus monkey at 0.3 mg/kg; assay type: ADME, organism-based, Macaca fascicularis; conditions: in vivo
[11] = AUC (0 to 48 hrs) in human SJSA1 cells xenografted rat assessed as mouse survival at 30 mg/kg, po dosed 3 times per week; assay type: ADME, organism-based, SJSA-1; design: time < 48 hr, dose 30 mg/kg, route oral; conditions: in vivo
Summary of the method: (§2)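 Rats bearing MDM2-amplified human SJSA-1 tumors, dosed orally either daily or 3qw (Monday, Wednesday, Friday). Plasma exposure reported as AUC0-24, plus AUC0-48 for the 3qw schedule.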

Rattus norvegicus [12] = experiment: In-vivo inhibition of MDM2/p53 interaction in human SJSA1 cells xenografted rat assessed as increase in p21 mRNA level at 30 mg/kg, po measured within 72 hrs post dose by qRT-PCR method; assay type: functional, organism-based; conditions: SJSA-1
Summary of the method: (§3)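 SJSA-1 (MDM2-amplified) tumour-bearing rats were dosed at 30 mg/kg. Tumour samples were collected over time, and p21, MDM2 and PUMA mRNA were measured as p53 pharmacodynamic markers, alongside compound levels.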

Mus musculus [13] = experiment: Oral bioavailability in OF1 mouse at 3 mg/kg; assay type: ADME, organism-based; conditions: in vivo
[14] = Terminal half life in OF1 mouse at 1 mg/kg, iv; assay type: ADME, organism-based; conditions: in vivo, read-out: beta t1/2 (converted)
[15] = Terminal half life in cynomolgus monkey at 0.1 mg/kg, iv; assay type: ADME, organism-based, Macaca fascicularis; conditions: in vivo, read-out: beta t1/2 (converted)
[16] = Tmax in cynomolgus monkey at 0.3 mg/kg, po; assay type: ADME, organism-based, Macaca fascicularis; conditions: in vivo
Rattus norvegicus [17] = experiment: Toxicity in human SJSA1 cells xenografted dosed rat assessed as drug toleration dosed orally on daily basis under q24h regime; assay type: organism-based, SJSA-1; conditions: in vivo, po; summary of the method: as §1
[18] = Cmax in beagle dog at 0.3 mg/kg, po; assay type: ADME, organism-based, Canis lupus familiaris; design: dose 0.3 mg/kg, route oral; conditions: in vivo
Rattus norvegicus [19] = experiment: In-vivo inhibition of MDM2/p53 interaction in human SJSA1 cells xenografted rat assessed as increase in PUMA mRNA level at 30 mg/kg, po measured within 72 hrs post dose by qRT-PCR method; assay type: functional, organism-based; conditions: SJSA-1; summary of the method: as §3
Rattus norvegicus [20] = experiment: Volume of distribution at steady state in Sprague-Dawley rat at 1 mg/kg, iv; assay type: ADME, organism-based; conditions: in vivo
[21] = Intrinsic clearance in human liver microsomes; assay type: ADME; conditions: read-out: CLH
[22] = Inhibition of rat MDM2 by TR-FRET assay
[23] = Inhibition of cell proliferation of human Saos2 cells deficient with p53 gene; conditions: SAOS-2
[24] = target: Baculoviral IAP repeat-containing protein 2 (Homo sapiens, UniProt Q13490); experiment: Inhibition of cIAP (unknown origin) assessed as inhibition of cIAP-BIR3 interaction by TR-FRET assay
Sequence of Baculoviral IAP repeat-containing protein 2 (Q13490 whole entry): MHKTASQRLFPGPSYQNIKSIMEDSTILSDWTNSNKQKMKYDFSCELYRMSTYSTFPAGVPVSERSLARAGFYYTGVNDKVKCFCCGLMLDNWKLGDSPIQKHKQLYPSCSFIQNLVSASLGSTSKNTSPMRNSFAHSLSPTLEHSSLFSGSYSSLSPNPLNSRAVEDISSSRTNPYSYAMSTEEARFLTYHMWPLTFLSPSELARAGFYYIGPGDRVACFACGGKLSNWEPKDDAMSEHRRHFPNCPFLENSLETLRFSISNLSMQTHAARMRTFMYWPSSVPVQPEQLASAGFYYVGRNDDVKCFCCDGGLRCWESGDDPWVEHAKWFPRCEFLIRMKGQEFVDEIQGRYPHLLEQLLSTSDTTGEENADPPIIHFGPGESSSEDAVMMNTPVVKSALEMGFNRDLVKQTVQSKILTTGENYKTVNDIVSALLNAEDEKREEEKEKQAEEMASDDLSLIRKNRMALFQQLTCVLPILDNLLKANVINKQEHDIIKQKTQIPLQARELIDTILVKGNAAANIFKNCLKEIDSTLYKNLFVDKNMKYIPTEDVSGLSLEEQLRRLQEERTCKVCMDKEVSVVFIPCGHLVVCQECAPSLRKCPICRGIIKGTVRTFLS

[25] = AUC (0 to 48 hrs) in human SJSA1 cells xenografted rat assessed as mouse survival at 70 mg/kg, po dosed 3 times per week; assay type: ADME, organism-based, SJSA-1; design: time < 48 hr, dose 70 mg/kg, route oral; conditions: in vivo; summary of the method: as §2
[26] = AUC (0 to 24 hrs) in human SJSA1 cells xenografted rat assessed as mouse survival at 5 mg/kg, po qd; assay type: ADME, organism-based, SJSA-1; design: time < 24 hr, dose 5 mg/kg, route oral; conditions: in vivo; summary of the method: as §2
Mus musculus [27] = experiment: AUC in OF1 mouse at 3 mg/kg, po; assay type: ADME, organism-based; conditions: in vivo
[28] = target: E3 ubiquitin-protein ligase XIAP (Homo sapiens, UniProt P98170); experiment: Inhibition of XIAP (unknown origin) assessed as inhibition of XIAP-BIR3 interaction by TR-FRET assay
Sequence of E3 ubiquitin-protein ligase XIAP (P98170 whole entry): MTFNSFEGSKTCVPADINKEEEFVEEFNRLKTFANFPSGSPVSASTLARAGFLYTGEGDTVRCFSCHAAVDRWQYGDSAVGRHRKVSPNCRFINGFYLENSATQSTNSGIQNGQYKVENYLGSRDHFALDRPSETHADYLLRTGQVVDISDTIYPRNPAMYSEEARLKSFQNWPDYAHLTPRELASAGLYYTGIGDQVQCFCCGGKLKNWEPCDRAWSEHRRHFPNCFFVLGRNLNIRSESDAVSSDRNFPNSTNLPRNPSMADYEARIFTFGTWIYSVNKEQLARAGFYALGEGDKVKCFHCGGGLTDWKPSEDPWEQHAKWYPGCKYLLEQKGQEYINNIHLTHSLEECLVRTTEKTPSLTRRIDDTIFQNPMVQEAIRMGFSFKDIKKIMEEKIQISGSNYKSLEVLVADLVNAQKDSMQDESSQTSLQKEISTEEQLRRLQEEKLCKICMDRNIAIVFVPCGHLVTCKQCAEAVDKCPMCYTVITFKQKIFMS

COc1cc2c(cc1OC(C)C)[C@H](c1ccc(Cl)cc1)N(c1ccc(N(C)C[C@H]3CC[C@H](N4CCN(C)C(=O)C4)CC3)cc1)C(=O)C2 [CGM-097]
Activity (Rattus norvegicus [1]): 3.4%
Activity (Rattus norvegicus [2]): Non-toxic
AUC (Canis familiaris): 5.993 µM·h
logP [3]: 5.8
Activity (Rattus norvegicus [4]): Toxic
microsomal CLint [5]: 26.6 µL/min/mg
Activity (Rattus norvegicus [6]): Non-toxic
Activity (Rattus norvegicus [7]): 2.8%
fraction unbound [8]: < 0.01
Activity (Rattus norvegicus [9]): 7%
Vd [10]: 2 L/kg
F (Cynomolgus monkey): 57%
AUC at 48 h [11]: 381 µM·h
inhibition (Rattus norvegicus [12]): Active
F (Mus musculus [13]): 71%
half-life [14]: 6.4 h
half-life [15]: 8.3 h
Tmax [16]: 1.3 h
Activity (Rattus norvegicus [17]): Non-toxic
Cmax [18]: 251 nM
inhibition (Rattus norvegicus [19]): Active
Vdss (Rattus norvegicus [20]): 6.4 L/kg
microsomal CLint [21]: 52.3 µL/min/mg
Ki [22]: 0.0474 µM
IC50 [23]: 20.5 µM
IC50 [24]: > 50 µM
AUC at 48 h [25]: 1040 µM·h
AUC at 24 h [26]: 34 µM·h
AUC (Mus musculus [27]): 3.337 µM·h
IC50 [28]: > 50 µM

Reference: ChEMBL document CHEMBL3600357 (J Med Chem, 2015)
